Source: ChEMBL document CHEMBL5038630 (J Med Chem, 2022)
Active and inactive are the calls of the source. No cut-off for these calls is given here.

Key:
[1] = target: Glutamate NMDA receptor; Grin1/Grin2a (Rattus norvegicus, UniProt P35439+Q00959); assay: Agonist activity at rat GluN1/GluN2A NMDA receptor expressed in Xenopus oocytes measured after 4 days in presence of L-glutamte by two-electrode voltage-clamp recording assay; assay type: cell-based, Oocyte
Outline: (§1)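 Rat GluN1 plus GluN2A or GluN2B cRNA (1:2) in Xenopus oocytes. TEVC at −40 mV, room temperature, 2–4 days post-injection. Bath: 90 mM NaCl, 1 mM KCl, 10 mM HEPES, 0.5 mM BaCl2, 0.01 mM EDTA, pH 7.4. Oocytes were BAPTA-injected before recording. Agonist applied with 300 μM L-Glu throughout. NR means <5% response at the stated concentration. 3–14 oocytes.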

[2] = target: Glutamate NMDA receptor; Grin1/Grin2c (Rattus norvegicus, UniProt P35439+Q00961); assay: Agonist activity at rat GluN1/GluN2C NMDA receptor expressed in Xenopus oocytes measured after 4 days in presence of L-glutamte by two-electrode voltage-clamp recording assay; assay type: cell-based, Oocyte
Outline: (§2)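 Xenopus oocytes were injected with rat GluN1 and GluN2C or GluN2D cRNA (1:2) and recorded by TEVC 2–4 days later at −40 mV, room temperature, pH 7.4 HEPES/NaCl/BaCl2 saline. Concentration-response with 300 μM L-Glu present. NR means <5% response at the concentration given. DMSO ≤0.5%. 3–14 oocytes.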

[3] = target: Ionotropic glutamate receptor NMDA 1/2D (Rattus norvegicus, UniProt P35439+Q62645); assay: Agonist activity at rat GluN1/GluN2D NMDA receptor expressed in Xenopus oocytes measured after 4 days in presence of L-glutamte by two-electrode voltage-clamp recording assay; assay type: cell-based, Oocyte; outline: as §2
[4] = target: T1, Glutamate NMDA receptor; Grin1/Grin2a (Rattus norvegicus) (UniProt P35439+Q00959); assay: Agonist activity at rat GluN1/GluN2A NMDA receptor expressed in Xenopus oocytes assessed as maximal relative efficacy measured after 4 days in presence of L-glutamte by two-electrode voltage-clamp recording assay relative to glycine; assay type: cell-based; conditions: Oocyte, time 4.0 day
Outline: as §1, with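 “throughout. […]” for “throughout.”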

[5] = target: T2, Glutamate NMDA receptor; Grin1/Grin2b (Rattus norvegicus) (UniProt P35439+Q00960); assay: Agonist activity at rat GluN1/GluN2B NMDA receptor expressed in Xenopus oocytes assessed as maximal relative efficacy measured at 300 uM after 4 days in presence of L-glutamte by two-electrode voltage-clamp recording assay relative to glycine; assay type: cell-based; conditions: Oocyte, time 4.0 day
Outline: as §1, with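 “throughout. […]” for “throughout.”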

[6] = target: Glutamate NMDA receptor; Grin1/Grin2c (Rattus norvegicus) (UniProt P35439+Q00961); assay: Agonist activity at rat GluN1/GluN2C NMDA receptor expressed in Xenopus oocytes assessed as maximal relative efficacy measured after 4 days in presence of L-glutamte by two-electrode voltage-clamp recording assay relative to glycine; assay type: cell-based; conditions: Oocyte, time 4.0 day
Outline: as §2, with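 “present. […]” for “present.”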

[7] = target: T3, Ionotropic glutamate receptor NMDA 1/2D (Rattus norvegicus) (UniProt P35439+Q62645); assay: Agonist activity at rat GluN1/GluN2D NMDA receptor expressed in Xenopus oocytes assessed as maximal relative efficacy measured after 4 days in presence of L-glutamte by two-electrode voltage-clamp recording assay relative to glycine; assay type: cell-based; conditions: Oocyte, time 4.0 day
Outline: as §2, with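 “present. […]” for “present.”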

[8] = target: T2, Glutamate NMDA receptor; Grin1/Grin2b (Rattus norvegicus); assay: Agonist activity at rat GluN1/GluN2B NMDA receptor expressed in Xenopus oocytes assessed as maximal relative efficacy measured at 100 uM after 4 days in presence of L-glutamte by two-electrode voltage-clamp recording assay relative to glycine; assay type: cell-based; conditions: Oocyte, time 4.0 day
Outline: as §1, with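 “throughout. […]” for “throughout.”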

[9] = target: T2, Glutamate NMDA receptor; Grin1/Grin2b (Rattus norvegicus); assay: Agonist activity at rat GluN1/GluN2B NMDA receptor expressed in Xenopus oocytes assessed as maximal relative efficacy measured after 4 days in presence of L-glutamte by two-electrode voltage-clamp recording assay relative to glycine; assay type: cell-based; conditions: Oocyte, filed as agonist, time 4.0 day
Outline: as §1, with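 “throughout. […]” for “throughout.”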

[10] = target: T2, Glutamate NMDA receptor; Grin1/Grin2b (Rattus norvegicus); assay: Agonist activity at rat GluN1/GluN2B NMDA receptor expressed in Xenopus oocytes assessed as maximal relative efficacy measured at 10 uM after 4 days in presence of L-glutamte by two-electrode voltage-clamp recording assay relative to glycine; assay type: cell-based; conditions: Oocyte, time 4.0 day
Outline: as §1, with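 “throughout. […]” for “throughout.”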

[11] = target: T1, Glutamate NMDA receptor; Grin1/Grin2a (Rattus norvegicus); assay: Agonist activity at rat GluN1/GluN2A NMDA receptor expressed in Xenopus oocytes assessed as maximal relative efficacy measured at 30 uM after 4 days in presence of L-glutamte by two-electrode voltage-clamp recording assay relative to glycine; assay type: cell-based; conditions: Oocyte, time 4.0 day
Outline: as §1, with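 “throughout. […]” for “throughout.”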

[12] = target: T2, Glutamate NMDA receptor; Grin1/Grin2b (Rattus norvegicus); assay: Agonist activity at rat GluN1/GluN2B NMDA receptor expressed in Xenopus oocytes assessed as maximal relative efficacy measured at 30 uM after 4 days in presence of L-glutamte by two-electrode voltage-clamp recording assay relative to glycine; assay type: cell-based; conditions: Oocyte, time 4.0 day
Outline: as §1, with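 “throughout. […]” for “throughout.”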

[13] = target: T3, Ionotropic glutamate receptor NMDA 1/2D (Rattus norvegicus); assay: Agonist activity at rat GluN1/GluN2D NMDA receptor expressed in Xenopus oocytes assessed as maximal relative efficacy measured at 30 uM after 4 days in presence of L-glutamte by two-electrode voltage-clamp recording assay relative to glycine; assay type: cell-based; conditions: Oocyte, time 4.0 day
Outline: as §2, with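 “present. […]” for “present.”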

[14] = target: Glutamate NMDA receptor; Grin1/Grin2b (Rattus norvegicus, UniProt P35439+Q00960); assay: Agonist activity at rat GluN1/GluN2B NMDA receptor expressed in Xenopus oocytes measured after 4 days in presence of L-glutamte by two-electrode voltage-clamp recording assay; assay type: cell-based, Oocyte; outline: as §1
[15] = target: T3, Ionotropic glutamate receptor NMDA 1/2D (Rattus norvegicus); assay: Agonist activity at rat GluN1/GluN2D NMDA receptor expressed in Xenopus oocytes assessed as maximal relative efficacy measured at 100 uM after 4 days in presence of L-glutamte by two-electrode voltage-clamp recording assay relative to glycine; assay type: cell-based; conditions: Oocyte, time 4.0 day
Outline: as §2, with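 “present. […]” for “present.”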

[16] = test system: Oocyte; assay: Agonist activity at recombinant GluN1a/GluN2B NMDA receptor (unknown origin) expressed in Xenopus oocytes assessed as inhibition of glycine-induced activation of current measured at 10 uM after 4 days in presence of L-glutamte by two-electrode voltage-clamp recording assay; assay type: cell-based; conditions: Homo sapiens, filed as agonist, time 4.0 day
Outline: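 Oocytes expressing GluN1/2B were BAPTA-injected and held under two-electrode voltage clamp in continuous 300 μM L-Glu. […] Values are mean ± SEM from 12 oocytes.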

[17] = Binding affinity at recombinant GluN1a/GluN2B NMDA receptor (unknown origin) expressed in Xenopus oocytes measured after 4 days in presence of L-glutamte by two-electrode voltage-clamp recording assay; assay type: cell-based, Homo sapiens; conditions: oocyte
[18] = test system: Oocyte; assay: Agonist activity at mutant GluN1 F484A/T518 mutant//GluN3A NMDA receptor (unknown origin) expressed in Xenopus oocytes measured after 4 days in presence of glycine by two-electrode voltage-clamp recording assay; assay type: cell-based; conditions: Homo sapiens, time 4.0 day
[19] = test system: Oocyte; assay: Agonist activity at mutant GluN1 F484A/T518 mutant//GluN3B NMDA receptor (unknown origin) expressed in Xenopus oocytes measured after 4 days in presence of glycine by two-electrode voltage-clamp recording assay; assay type: cell-based; conditions: Homo sapiens, time 4.0 day
[20] = target: T3, Ionotropic glutamate receptor NMDA 1/2D (Rattus norvegicus); assay: Agonist activity at rat GluN1/GluN2D NMDA receptor expressed in Xenopus oocytes assessed as maximal relative efficacy measured at 300 uM after 4 days in presence of L-glutamte by two-electrode voltage-clamp recording assay relative to glycine; assay type: cell-based; conditions: Oocyte, time 4.0 day
Outline: as §2, with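 “present. […]” for “present.”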

[21] = target: T1, Glutamate NMDA receptor; Grin1/Grin2a (Rattus norvegicus); assay: Agonist activity at rat GluN1/GluN2A NMDA receptor expressed in Xenopus oocytes assessed as maximal relative efficacy measured at 300 uM after 4 days in presence of L-glutamte by two-electrode voltage-clamp recording assay relative to glycine; assay type: cell-based; conditions: Oocyte, time 4.0 day
Outline: as §1, with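 “throughout. […]” for “throughout.”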

| SMILES | EC50 [1] [µM] | EC50 [2] [µM] | EC50 [3] [µM] | Rmax [4] [%] | Rmax [5] [%] | Rmax ([6]; filed as agonist) [%] | Rmax [7] [%] | Rmax [8] [%] | Rmax [6] [%] | further results |
| --- | --- | --- | --- | --- | --- | --- | --- | --- | --- | --- |
| N[C@H](CNC(=O)c1ccc(-c2ccc(Cl)c(Cl)c2)o1)C(=O)O | 23 | 4.2 | 31 | 20 | < 5 | 74 | 24 | – | – | – |
| N[C@H](CNC(=O)c1ccc(-c2ccccc2/C=C/c2cccc(F)c2)o1)C(=O)O | – | 0.75 | – | – | – | – | – | < 5 | 22 | – |
| N[C@H](CO)C(=O)O | – | – | – | – | – | 111 | – | – | – | Rmax ([4]; filed as agonist): 96%; Rmax ([7]; filed as agonist): 93%; Rmax [9]: 100% |
| N[C@H](CNC(=O)c1ccc(-c2ccccc2Br)o1)C(=O)O | 0.053 | 0.036 | 0.08 | 34 | – | 49 | 9 | < 5 | – | – |
| Cc1ccccc1-c1ccc(C(=O)NC[C@@H](N)C(=O)O)o1 | 0.22 | 0.14 | 0.26 | – | – | 103 | 17 | – | – | Rmax ([4]; filed as agonist): 58%; Rmax [10]: < 5% |
| N[C@H](CNC(=O)c1ccc(-c2cccc(C(F)(F)F)c2)o1)C(=O)O | 6.6 | 1.8 | 7.7 | 17 | < 5 | – | 35 | – | 36 | – |
| N[C@H](CNC(=O)c1ccc(-c2ccccc2/C=C/c2ccccc2)o1)C(=O)O | – | 5.8 | – | – | – | – | – | – | 16 | Rmax [11]: < 5%; Rmax [12]: < 5%; Rmax [13]: < 5% |
| N[C@H](CNC(=O)c1ccc(-c2ccc(Cl)cc2[N+](=O)[O-])o1)C(=O)O | – | 0.074 | – | – | – | – | – | < 5 | 28 | IC50 [14]: 10 µM; Rmax [15]: < 5%; inhibition [16]: 57%; Ki [17]: 0.1 µM; inhibition [18]: inactive; inhibition [19]: inactive |
| N[C@H](CNC(=O)c1ccc(-c2cccc3c2OCCO3)o1)C(=O)O | – | 3.9 | – | – | < 5 | – | – | – | 17 | – |
| COc1ccc(-c2ccc(C(=O)NC[C@@H](N)C(=O)O)o2)cc1 | – | 1.3 | – | – | – | – | – | < 5 | 26 | Rmax [15]: < 5% |
| N[C@H](CNC(=O)c1ccc(-c2ccccc2Cl)o1)C(=O)O | 0.26 | 0.12 | 0.27 | 38 | < 5 | 70 | 11 | – | – | – |
| N[C@H](CNC(=O)c1ccc(-c2ccccc2C(F)(F)F)o1)C(=O)O | 0.13 | 0.04 | – | 24 | – | – | – | < 5 | 36 | Rmax [15]: < 5% |
| CN(C)S(=O)(=O)c1ccccc1-c1ccc(C(=O)NC[C@@H](N)C(=O)O)o1 | 10 | 4.8 | – | 22 | < 5 | 119 | – | – | – | Rmax [20]: < 5% |
| COCc1ccccc1-c1ccc(C(=O)NC[C@@H](N)C(=O)O)o1 | 3.1 | 1.6 | 3.2 | 32 | < 5 | 114 | 11 | – | – | – |
| N[C@H](CNC(=O)c1ccc(-c2ccc(Cl)cc2)o1)C(=O)O | 4.3 | 1.7 | – | 14 | – | 44 | – | < 5 | – | Rmax [15]: < 5% |
| N[C@H](CNC(=O)c1ccc(-c2cccc3ccccc23)o1)C(=O)O | 0.18 | 0.11 | 0.23 | 29 | < 5 | 53 | 12 | – | – | – |
| N[C@H](CNC(=O)c1ccc(-c2ccccc2)o1)C(=O)O | 4.8 | 2.9 | 4.3 | 22 | < 5 | 77 | 16 | – | – | – |
| N[C@H](CNC(=O)c1ccc(-c2ccccc2OCc2ccccc2)o1)C(=O)O | – | 4 | – | – | < 5 | 157 | – | – | – | Rmax [21]: < 5% |
| N[C@H](CNC(=O)c1ccc(-c2cccc(Cl)c2)o1)C(=O)O | 4.9 | 1.3 | 5 | 27 | < 5 | 68 | 38 | – | – | – |
